Key:
dengue virus type 2 [1] = test: Antiviral activity against DENV serotype 2 strain New Guinea C infected in african green monkey Vero-B cells assessed as inhibition of virus-induced cytopathic effect after 2 hrs by CPE-reduction assay; type: functional, organism-based
Procedure, shortened: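 Virus and compound mixed and pre-incubated together for 2 h at 37 °C before being added to cells. Co-addition without pre-incubation was also tested. Read-out was inhibition of virus-induced cytopathic effect (cell death). EC50 was taken from the dose-response.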

[2] = Cytotoxicity against DENV serotype 2 strain New Guinea C infected african green monkey Vero B cells by CPE-reduction assay; type: cell-based; settings: chlorocebus sabaeus
[3] = Selectivity index, CC50 for african green monkey Vero B cells to EC50 for DENV serotype 2 strain New Guinea C by CPE-reduction assay
dengue virus type 2 [4] = test: Antiviral activity against DENV serotype 2 strain New Guinea C infected in african green monkey Vero cells assessed as reduction in production and release of infectious progeny virions after 2 hrs by virus yield-reduction assay; type: functional, organism-based
Procedure, shortened: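 Dose-response validation in virus-infected, compound-treated cells. Read-out was the amount of dengue viral RNA produced, quantified as a virus yield reduction. EC50 was derived from this.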

[5] = Cytotoxicity against DENV serotype 2 strain New Guinea C infected african green monkey Vero B cells by virus yield-reduction assay; type: cell-based; settings: chlorocebus sabaeus
[6] = Selectivity index, CC50 for african green monkey Vero B cells to EC50 for DENV serotype 2 strain New Guinea C by virus yield-reduction assay; type: toxicity, cell-based; settings: read-out: Selectivity Index
Procedure, shortened: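 Selectivity index is CC50 divided by EC50. The EC50 comes from a dose-response measurement of the dengue virus RNA produced by virus-infected cells treated with compound (virus yield reduction).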

Yellow fever virus = test: Antiviral activity against Yellow fever virus; type: functional, organism-based
dengue virus type 2 [7] = test: Antiviral activity against DENV serotype 2 strain New Guinea C infected in BHK-21 cells assessed as inhibition of plaque formation after 2 hrs by plaque-reduction assay; type: functional, organism-based
Procedure, shortened: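 Dose-response effect on production of infectious dengue virus serotype 2 progeny, read as plaque formation. EC50 was derived from the plaque counts.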

Row | SMILES | EC50 (dengue virus type 2 [1]) | CC50 [2] | Selectivity Index [3] | EC50 (dengue virus type 2 [4]) | CC50 [5] | selectivity ratio [6] | IC50 (Yellow fever virus) | inhibition (dengue virus type 2 [7]) | EC50 (dengue virus type 2 [7]; BHK-21, 2 h)
1 | Oc1ccc(/C=N/Nc2nc(-c3ccc(-c4ccccc4)cc3)cs2)cc1 | 16.8 µM | > 135 µM | >8 | 5.29 µM | > 135 µM | > 25 |  |  | 
2 | C/C(=N\Nc1nc(-c2ccc(-c3ccccc3)cc2)cs1)c1ccc([N+](=O)[O-])cc1 | 41 µM | 82 µM | 2 | 12.2 µM | 70.8 µM | 6 |  |  | 
3 | C(=N\Nc1nc(-c2ccc(-c3ccccc3)cc2)cs1)/c1ccccc1 | 35.2 µM | > 141 µM | >4 | 128 µM | > 141 µM | > 1 |  |  | 
4 | Oc1ccc(C2=NN(c3nc(-c4ccc(-c5ccccc5)cc4)cs3)C(c3ccccc3)C2)cc1 (stereo unspecified) | 13.2 µM | 79.2 µM | 6 | 8.44 µM | 86.8 µM | 10 |  |  | 
5 | COc1ccc(C2=NN(c3nc(-c4ccc(Cl)cc4)cs3)C(c3ccc(O)c(OC)c3)C2)cc1 (stereo unspecified) | 0.79 µM | 2.4 µM | 3 | 7 µM | 54.6 µM | 8 |  |  | 
6 | COc1ccc(C2=NN(c3nc(-c4ccc(-c5ccccc5)cc4)cs3)C(c3ccc(O)c(OC)c3)C2)cc1 (stereo unspecified) | 8.4 µM | 16.8 µM | 2 | 3.79 µM | 25.6 µM | 7 |  |  | 
7 | Cc1nc(-n2nc(-c3ccccc3)cc2-c2ccccc2)sc1C(=O)/C=C/c1ccc(Cl)c(Cl)c1 |  |  |  |  |  |  | 51 µM |  | 
8 | C/C(=N\Nc1nc(-c2ccc(Cl)cc2)cs1)c1ccc(O)cc1 | 5.8 µM | 145 µM | 25 | 1.32 µM | 125 µM | 95 |  | Dose-dependent effect | 1390 nM
9 | NC(=O)c1ncn([C@@H]2O[C@H](CO)[C@@H](O)[C@H]2O)n1 [RIBAVIRIN] |  |  |  | 47.9 µM | > 410 µM | > 9 |  |  | 
10 | COc1ccc(C2=NN(c3nc(-c4ccc(-c5ccccc5)cc4)cs3)C(c3ccc(O)cc3)C2)cc1 (stereo unspecified) | 24.8 µM | > 99 µM | >4 | 18.6 µM | 99.3 µM | 5 |  |  | 
11 | COc1ccc(/C(C)=N/Nc2nc(-c3ccc(-c4ccccc4)cc3)cs2)cc1 | 100 µM | 200 µM | 2 | 17.7 µM | 117 µM | 7 |  |  | 
12 | Nc1ccccc1SCc1csc(-c2ccc(Cl)cc2)n1 |  |  |  |  |  |  | 31 µM |  | 
